An excerpt weighted towards active compounds, which were near 1.3% of everything screened.
MT1-MMP act inh: blocks activation of human MT1-MMP | P50281 | HT1080 RFP-PRO-GFP cells, GFP/RFP ratio fluorescence, overnight; percent of plate control window, DMSO zero | GFP/RFP ratio change, % at 20 µM | hit rate 0.061% among 360,000 | AID 651647;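 active = GFP/RFP ratio change of at least 30% with cell ATP level not reduced by more than half and red fluorescence within 50% of control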
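Assay system – RFP-PRO-GFP reporter HT1080 cells · Compound dosing – single dose of 20 µM compound, 1% DMSO final · Incubation – overnight compound exposure at 37 °C · Measure – GFP/RFP fluorescence ratio · Benchmarks – DMSO wells and RFP-L50D-GFP cells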
TAG inh: inhibitors of triacylglycerol accumulation; AID 651582; H9c2 cells, Nile Red lipid (TAG) fluorescence; cells loaded with 200 µM oleic acid; hit rate 0.66% among 230,000; inhibition, % at 12.5 µM;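 active = pattern-corrected inhibition of lipid staining of at least 50% with the nuclear-stain viability signal not falling by more than 50%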;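 note: 0% = DMSO wells and 100% = triacsin C control wells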
HGIII-sPLA2 inh: Blocks human group III sPLA2 activity | hit rate 0.56% among 370,000 | Q9NZ20 | AID 743126 | QFRET BODIPY PC-A2 liposome hydrolysis, fluorescence | inhibition, % at 12.2 µM;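 active = inhibition above mean plus 3 SD of compounds lying within the high and low control bounds, cut at about 19% in these data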;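 note: 0% = median of test compound wells and 100% = no enzyme DMSO wells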
Target sequence (Q9NZ20 whole entry, looked up): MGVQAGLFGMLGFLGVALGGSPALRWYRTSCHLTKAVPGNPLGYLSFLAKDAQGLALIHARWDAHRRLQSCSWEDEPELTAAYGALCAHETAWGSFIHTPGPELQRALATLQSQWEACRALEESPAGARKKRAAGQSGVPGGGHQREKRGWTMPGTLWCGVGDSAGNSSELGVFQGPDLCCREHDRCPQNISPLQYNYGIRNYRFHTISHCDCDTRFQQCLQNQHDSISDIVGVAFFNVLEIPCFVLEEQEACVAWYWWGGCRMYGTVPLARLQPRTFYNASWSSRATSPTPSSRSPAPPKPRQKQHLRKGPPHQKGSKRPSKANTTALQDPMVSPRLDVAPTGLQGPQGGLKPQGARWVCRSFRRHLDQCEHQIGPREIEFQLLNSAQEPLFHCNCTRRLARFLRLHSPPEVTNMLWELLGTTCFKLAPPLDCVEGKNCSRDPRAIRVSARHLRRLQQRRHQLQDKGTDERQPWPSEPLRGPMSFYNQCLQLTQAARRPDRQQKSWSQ
Efflux pump mplx: inhibitors of Candida antifungal efflux pumps expressed in yeast. inhibition, % at 10 µM. AID 485275. hit rate 0.44% among 330,000. S. cerevisiae Candida pump triplex, Nile Red efflux;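 active = plate passing quality check with inhibition over a set limit, or well fluorescence over plate mean plus 4 SD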;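 note: Nile Red retained in pooled yeast measured as flow cytometry median fluorescence; 0% = buffer negative control and 100% = Enniatin B positive control; higher means more Nile Red kept so more efflux inhibition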
TAG conf: confirmation of triacylglycerol accumulation inhibitors; shares compounds with TAG inh; H9c2 lipid accumulation, Nile Red fluorescence; cells loaded with 200 µM oleic acid; inhibition, % at 12.5 µM; hit rate 71% among 990; AID 651629;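 active = mean inhibition across replicates of 40% or more; inactive = mean inhibition below 40%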;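 note: plate controls were DMSO only wells for no effect and Triacsin C treated wells for full effect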
An asterisk follows results filed as active; nt = no result given.

SMILES | MT1-MMP act inh | TAG inh | HGIII-sPLA2 inh | Efflux pump mplx | TAG conf
CCOC(=O)c1ccc(NC(=O)c2nc[nH]c2C(=O)NCCCCNC(=O)c2[nH]cnc2C(=O)Nc2ccc(C(=O)OCC)cc2)cc1 | -9 | 122* | 6 | 0 | 86*
COc1ccc(N2CCN(C(=O)CCc3ccc(S(=O)(=O)NCC(C)C)cc3)CC2)cc1 | 1 | -11 | 0 | 0 | nt
COc1ccc(CC(N)c2csc(NC(=O)NCc3ccccc3)n2)cc1 (configuration not stated) | -1 | 53* | 2 | nt | 42*
CCC(=O)Nc1ccc(C(=O)OCc2ccccc2)cc1 | 5 | 6 | -5 | 0 | nt
COc1ccc(CCN2CC(C(=O)N3CCC(O)(c4ccccc4)CC3)CCC2=O)cc1 (configuration not stated) | 2 | -7 | 6 | 0 | nt
COCCN(Cc1ccccc1)C(=O)C1CCN(C(=O)Nc2ccccc2)CC1 | -2 | 54* | 7 | 0 | 45*
COC(=O)[C@@]1(Cc2ccccc2)[C@H]2C(=O)N(Cc3ccccc3)C(=O)[C@H]2[C@H]2CN=C(SCc3ccc(Cl)cc3)N21 | -9 | 51* | -1 | 0 | 71*
O=C1C[C@@H]2c3c(cccc3CN1Cc1ccc(Br)cc1)C[C@@H](O)[C@H]2O | 7 | -5 | 0 | nt | nt
CSc1ccc2c(c1)N(CCC1CCCCN1C)c1ccccc1S2 (configuration not stated) | -15 | 85* | 7 | 0 | 59*
O=C1C(Sc2ccccc2)=C[C@@]2(O)CC[C@@H](O)[C@]1(Sc1ccccc1)[C@H]2O | 1 | nt | 4 | nt | nt
CC(C)c1ccc(NC(=O)Nc2nc(C(N)C3CCCCC3)cs2)cc1 (configuration not stated) | -38 | 130* | 7 | nt | 133*
COc1cc(OC)nc(Nc2nc(C(N)Cc3ccc(Cl)cc3)cs2)n1 (configuration not stated) | -10 | 58* | 14 | nt | 46*
O=C(c1ccc(F)cc1F)N1CCCN(c2nc(-c3ccccc3)ns2)CC1 | -3 | 75* | -8 | 0 | 2
c1cc2c(cc1Oc1nc(N3CCOCC3)nc(N3CCOCC3)n1)OCO2 | -6 | 59* | -5 | 0 | 29
CCCCc1nnc(NC(=O)c2ccc3[nH]c(=O)c(=O)[nH]c3c2)s1 | 4 | nt | 1 | 1 | nt
COC(=O)[C@@]1(Cc2ccc(OC)cc2)[C@H]2c3cc(C(=O)N4CCCC4)n(Cc4cc(C)n(C)n4)c3C[C@H]2CN1C(=O)c1ccccc1 | -1 | nt | 4 | nt | nt
COc1ccccc1[C@H]1C(c2cccc(C)c2)=NN(c2ccccc2)[C@@H]1CO | nt | 72* | 5 | 0 | 15
COc1ccc(NC(=O)/C(C#N)=C/c2cccnc2)c(OC)c1 | 2 | nt | -4 | 0 | nt
CCOC(=O)c1ccc(Nc2ncnc3c2cnn3C)cc1 | 2 | nt | 5 | 0 | nt
CCCCNS(=O)(=O)/C=C/c1ccccc1CCNC(=O)OC(C)(C)C | nt | nt | 0 | nt | nt
Cc1ccccc1-c1nc(-c2ccc(NC(=O)c3ccc4c(c3)OCO4)cc2)no1 | 6 | nt | 3 | 0 | nt
CC(COc1ccc(OC(F)(F)F)cc1)CN1CCC(C(O)(c2ccccc2)c2ccccc2)CC1 (configuration not stated) | nt | nt | -20 | nt | nt
CCC1(O)CC2CN(CCc3c([nH]c4ccccc34)C(C(=O)OC)(c3cc4c(cc3OC)N(C=O)C3C(O)(C(=O)OC)C(OC(C)=O)C5(CC)C=CCN6CCC43C65)C2)C1 (configuration not stated) | 13 | 52* | 16 | nt | 57*
Cc1cc(C)n(-c2nc3c(c(=O)[nH]c(=O)n3C)n2CC(O)COc2ccc(Cl)cc2Cl)n1 (configuration not stated) | 7 | 82* | -2 | 0 | 74*
O=[N+]([O-])c1ccc(Nc2nc(N/N=C\c3ccc4c(c3)OCO4)nc(N3CCCCC3)n2)cc1 | -1 | 66* | -2 | 0 | 37
SMILES | MT1-MMP act inh | TAG inh | HGIII-sPLA2 inh | Efflux pump mplx | TAG conf
COc1ccc(-c2ccc(SCC(=O)NC3CCCCC3)nn2)cc1OC | 0 | nt | -3 | 0 | nt
CC(C)Cn1c(=S)[nH]c2cc(Cl)ccc21 | -3 | 2 | 4 | 0 | nt
CCC(C)NCCOCCOc1ccc(Cl)c2ccccc12 (configuration not stated) | -6 | 53* | 4 | 0 | 45*
Cc1ccc(-c2nn(-c3ccccc3)cc2CSC(=N)N)cc1 | -3 | 53* | 17 | 0 | 109*
CN1CCN(c2ccc(Cl)cc2NC(=O)c2ccc(S(=O)(=O)N(C)C)cc2)CC1 | -7 | 52* | -1 | 0 | 22
COc1ccc(S(=O)(=O)N(C)c2ccc(C(=O)NCC3CCCO3)cc2)cc1OC (configuration not stated) | -4 | 11 | 7 | -3 | nt
CC(C)(C)c1ccc(Oc2ccc(NC(=O)c3ccccc3C(=O)O)cn2)cc1 | -14 | 62* | 0 | 0 | 6
COc1ccc(-c2cc(C(F)(F)F)n3nc(C(=O)Nc4cc(C)on4)cc3n2)cc1OC | -15 | 21 | -3 | 0 | nt
COc1cccc(-c2cc(=O)c3cc(NC(C)=O)ccc3[nH]2)c1 | 11 | 63* | 0 | 0 | 34
C#CCN(C[C@H]1[C@H](OC(=O)NCCCCCC)[C@H](OC(=O)NCCCCCC)C[C@@H](C(=O)OC)[C@H]1C(=O)OC)S(=O)(=O)c1ccc(C)cc1 | -7 | 80* | 12 | nt | 88*
Cn1c(N)c(C(=O)COC(=O)c2ccc([N+](=O)[O-])o2)c(=O)n(C)c1=O | -2 | 88* | 18 | 0 | 101*
COc1ccc(C2(OC)Oc3cc(OC)ccc3C(=O)C2(O)OC)cc1 (configuration not stated) | -5 | 8 | 3 | nt | nt
CC1(C(=O)NCc2ccccc2)Cc2c(-c3cccc(C(N)=O)c3)ccnc2O1 (configuration not stated) | 11 | 55* | 0 | nt | 60*
O=C(N/N=C/c1ccc(F)cc1)c1sccc1OCc1ccc(F)cc1 | 4 | -7 | 3 | 0 | nt
Cc1cccc(NC(=O)c2ccc([N+](=O)[O-])o2)c1C | -1 | 71* | 4 | 0 | 62*
COc1ccc(NC(=O)Nc2nc(C(N)C3CCCCC3)cs2)cc1 (configuration not stated) | -5 | 42 | 6 | nt | nt
CC(C)(C)NC(=O)N1CCN(c2nc(-c3ccccc3)ns2)CC1 | 5 | -21 | -6 | 0 | nt
CC(C)(C)Cc1nnc(NC(=O)CCc2ccccc2)s1 | 3 | nt | -4 | 0 | nt
CCOC(=O)c1[nH]c(C)c(C(=O)Nc2ccccc2C)c1C | -7 | 54* | -1 | 0 | 59*
Cc1cccc2c(N=Nc3ccc(S(=O)(=O)Nc4ccc(Cl)cc4)cc3[N+](=O)[O-])c(O)[nH]c12 | 16 | 54* | -9 | 0 | 51*
COc1cccc(Oc2ncnc(N)c2[N+](=O)[O-])c1 | 5 | nt | 1 | 0 | nt
